# Measured values taken from ChEMBL document CHEMBL2169757, “Discovery, synthesis, and biological evaluation of a novel group of selective inhibitors of filoviral entry” (J Med Chem, 2011).
# Activity calls are given as the source filed them. The calls are words filed in the database; no cut-off is given here.
# Tests used:
# Type in all cases: cell-based
# 293T [1] = assay: Inhibition of compound-pretreated Ebolavirus GP pseudotyped in HIV virions infected in human 293T cells assessed as viral-cell entry at 60 uM after 48 hrs by luciferase gene assay relative to DMSO-treated control; design: scale not given: the % may be the effect or the level left; details: Zaire ebolavirus
# Outline: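 Ebola GP-pseudotyped HIV luciferase virions were mixed with compound (60 μM final) before infecting 293T cells. Medium was changed after overnight incubation, and luciferase was read from lysates at 48 h. Result is % infectivity relative to DMSO vehicle (0.1~0.2% final).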
# A549 = assay: Inhibition of compound-pretreated Marburg GP pseudotyped in HIV virions infected in human A549 cells assessed as inhibition of viral-cell entry at 60 uM after 48 hrs by luciferase gene assay relative to DMSO-treated control; details: Marburgvirus
# Outline: (§1)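 HIV luciferase virions pseudotyped with Marburg GP (Lake Victoria) were preincubated with compound (60 μM final), then added to 293T, HeLa or A549 cells. Medium was replaced after overnight incubation, and lysates were read for luciferase at 48 h. Values are % of DMSO control, mean ± standard error of three independent experiments.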
# HeLa [2] = assay: Inhibition of compound-pretreated Marburg GP pseudotyped in HIV virions infected in human HeLa cells assessed as inhibition of viral-cell entry at 60 uM after 48 hrs by luciferase gene assay relative to DMSO-treated control; details: Marburgvirus; outline: as §1
# 293T [3] = assay: Inhibition of compound-pretreated Marburg GP pseudotyped in HIV virions infected in human 293T cells assessed as inhibition of viral-cell entry at 60 uM after 48 hrs by luciferase gene assay relative to DMSO-treated control; details: Marburgvirus; outline: as §1
# HeLa [4] = assay: Inhibition of compound-pretreated VSV GP pseudotyped in HIV virions infected in human HeLa cells assessed as inhibition of viral-cell entry after 48 hrs by luciferase gene assay relative to DMSO-treated control; details: Vesicular stomatitis virus
# 293T [5] = assay: Inhibition of compound-pretreated VSV GP pseudotyped in HIV virions infected in human 293T cells assessed as inhibition of viral-cell entry after 48 hrs by luciferase gene assay relative to DMSO-treated control; details: Vesicular stomatitis virus
# [6] = (§2) Inhibition of compound-pretreated Ebolavirus GP pseudotyped in HIV virions infected in human HeLa cells assessed as inhibition of viral-cell entry after 48 hrs by luciferase gene assay relative to DMSO-treated control; details: Zaire ebolavirus
# Outline: (§3)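 Pseudotypes were briefly preincubated with compound at room temperature, then added to 293T or HeLa cells seeded the day before. Medium was replaced after overnight incubation, and cells were lysed at 48 h for firefly luciferase reading. Single point was 30 μM; curves spanned 3.75–120 or 3.75–60 μM. Infectivity was taken as % of DMSO control, from 3–5 independent experiments.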
# HeLa [7] = assay: as §2; details: Zaire ebolavirus; outline: as §3
# [8] = (§4) Inhibition of compound-pretreated Ebolavirus GP pseudotyped in HIV virions infected in human 293T cells assessed as inhibition of viral-cell entry after 48 hrs by luciferase gene assay relative to DMSO-treated control; details: Zaire ebolavirus, HEK-293T; outline: as §3
# 293T [9] = assay: as §4; details: Zaire ebolavirus; outline: as §3
# HeLa [10] = assay: Inhibition of compound-pretreated VSV GP pseudotyped in HIV virions infected in human HeLa cells assessed as inhibition of viral-cell entry at 120 uM after 48 hrs by luciferase gene assay relative to DMSO-treated control; details: Vesicular stomatitis virus
# 293T [11] = assay: Inhibition of compound-pretreated VSV GP pseudotyped in HIV virions infected in human 293T cells assessed as inhibition of viral-cell entry at 120 uM after 48 hrs by luciferase gene assay relative to DMSO-treated control; details: Vesicular stomatitis virus
# HeLa [12] = assay: Inhibition of compound-pretreated Ebolavirus GP pseudotyped in HIV virions infected in human HeLa cells assessed as inhibition of viral-cell entry at 30 uM after 48 hrs by luciferase gene assay relative to DMSO-treated control; details: Zaire ebolavirus; outline: as §3
# 293T [13] = assay: Inhibition of compound-pretreated Ebolavirus GP pseudotyped in HIV virions infected in human 293T cells assessed as inhibition of viral-cell entry at 30 uM after 48 hrs by luciferase gene assay relative to DMSO-treated control; details: Zaire ebolavirus; outline: as §3
# HEK-293T [14] = assay: Cytotoxicity against human 293T cells infected with Ebolavirus GP pseudotyped in HIV virions assessed as effect on cell morphology at 60 uM
# Outline: (§5)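 Compounds at 60 μM final were mixed with Ebola GP-pseudotyped HIV luciferase virions and added to 293T cells. Cell morphology and growth were checked by light microscopy at 24 and 48 h post-infection. Vehicle was DMSO at 0.1~0.2% final.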
# HEK-293T [15] = assay: Cytotoxicity against human 293T cells infected with Ebolavirus GP pseudotyped in HIV virions assessed as effect on cell growth at 60 uM; outline: as §5
# HEK-293T [16] = assay: Cytotoxicity against human 293T cells infected with Ebolavirus GP pseudotyped in HIV virions assessed as cell death at 60 uM; outline: as §5
smiles,measurement,setting,value
CCN(CC)CC(=O)NCc1cn(-c2ccc(OC)cc2)nn1,Activity,293T [1],58%
COc1ccc(-c2cc(CNC(=O)OCC(C)C)on2)cc1,Activity,293T [1],118%
CCN(CC)CC(=O)NCc1cn(-c2ccccc2Br)nn1,Activity,293T [1],19%
CCN(CC)CC(=O)NCc1cn(-c2ccc(Br)cc2)nn1,Activity,293T [1],18%
CCN(CC)CC(=O)NCc1cc(-c2ccc(I)cc2)no1,inhibition,A549,Active
same,inhibition,HeLa [2],Active
same,inhibition,293T [3],Active
same,inhibition,HeLa [4],inactive
same,inhibition,293T [5],inactive
same,IC50,[6],2.5 µM
same,inhibition,HeLa [7],Dose-dependent effect
same,IC50,[8],2.5 µM
same,inhibition,293T [9],Dose-dependent effect
same,Activity,293T [1],6%
COc1ccc(-c2cc(CNC(=O)[C@@H](NC(=O)OCc3ccccc3)C(C)C)on2)cc1,Activity,293T [1],220%
CCCc1cc(CNC(=O)CN(CC)CC)on1,Activity,293T [1],102%
CCN(CC)CC(=O)NCc1cn(-c2ccccc2[N+](=O)[O-])nn1,Activity,293T [1],66%
COc1ccc(-c2cc(CNC(=O)CBr)on2)cc1,Activity,293T [1],121%
CCN(CC)CC(=O)NCc1cc(-c2ccc(OC)c(I)c2)no1,Activity,293T [1],4%
CCN(CC)CC(=O)NCc1cn(-c2cccc(I)c2)nn1,Activity,293T [1],111%
CCCCCCCn1cc(CNC(=O)CN(CC)CC)nn1,Activity,293T [1],60%
CCN(CC)CC(=O)NCc1cc(-c2ccccc2OC)no1,Activity,293T [1],87%
CCN(CC)CC(=O)NCc1cc(-c2cccc(OC)c2)no1,inhibition,HeLa [4],inactive
same,inhibition,293T [5],inactive
same,IC50,[6],10 µM
same,inhibition,HeLa [7],Dose-dependent effect
same,IC50,[8],10 µM
same,inhibition,293T [9],Dose-dependent effect
same,Activity,293T [1],4%
COc1ccc(-c2cc(CNC(=O)[C@@H](NC(=O)OCc3ccccc3)C3CCCN3C(=O)OCc3ccccc3)on2)cc1 (stereo not given in full),Activity,293T [1],254%
CCN(CC)CC(=O)NCc1cc(-c2ccc(OC)cc2)no1,inhibition,A549,20%
same,inhibition,HeLa [2],20%
same,inhibition,293T [3],20%
same,inhibition,HeLa [10],inactive
same,inhibition,293T [11],inactive
same,IC50,[6],30 µM
same,inhibition,HeLa [7],Dose-dependent effect
same,IC50,[8],30 µM
same,inhibition,293T [9],Dose-dependent effect
same,inhibition,HeLa [12],> 50%
same,inhibition,293T [13],> 50%
same,Activity,293T [1],56%
CCN(CC)CC(=O)NCc1cc(-c2c(C)cccc2C)no1,Activity,293T [1],59%
O=C1NC2(CCCC2)C(COc2ccccc2)O1 (stereo not given),inhibition,HeLa [10],Active
same,inhibition,293T [11],Active
COc1ccc(-c2cc(CNC(=O)CNC(=O)OCc3ccccc3)on2)cc1,Activity,293T [1],148%
CCN(CC)CC(=O)NCc1cc(-c2cccc([N+](=O)[O-])c2)no1,Activity,293T [1],37%
O=C(NCc1cc(-c2ccc(Br)cc2)no1)c1ccccc1,Activity,293T [1],82%
CCN(CC)CC(=O)NCc1cn(-c2cccc(OC)c2)nn1,Activity,293T [1],90%
CCN(CC)CC(=O)NCc1cn(-c2c(Cl)cc(Cl)cc2Cl)nn1,Activity,293T [1],33%
COc1ccc(-c2cc(CNC(=O)[C@H](Cc3ccccc3)NC(=O)OC(C)(C)C)on2)cc1,Activity,293T [1],188%
CCN(CC)CC(=O)NCc1cc(-c2ccc([N+](=O)[O-])cc2)no1,Activity,293T [1],30%
CCC(=O)NCc1cc(-c2ccc(Br)cc2)no1,Activity,293T [1],99%
CCN(CC)CC(=O)NCc1cc(-c2ccc(C)cc2)no1,Activity,HEK-293T [14],Non-toxic
same,Activity,HEK-293T [15],Non-toxic
same,Activity,293T [1],381%
CCN(CC)CC(=O)NCc1cc(-c2ccccc2)no1,Activity,293T [1],181%
CC(=O)NCc1cc(-c2ccc(Br)cc2)no1,Activity,HEK-293T [14],Non-toxic
same,Activity,HEK-293T [15],Non-toxic
same,Activity,293T [1],105%
O=C(CBr)NCc1cc(-c2ccc(Br)cc2)no1,Activity,HEK-293T [16],Toxic
CCN(CC)CC(=O)NCc1cn(-c2c(Br)cc(Br)cc2Br)nn1,inhibition,HeLa [4],inactive
same,inhibition,293T [5],inactive
same,IC50,[6],5 µM
same,inhibition,HeLa [7],Dose-dependent effect
same,IC50,[8],5 µM
same,inhibition,293T [9],Dose-dependent effect
same,Activity,293T [1],3%
CCN(CC)CC(=O)NCc1cc(-c2ccc(Br)cc2)no1,Activity,293T [1],30%
CCN(CC)CC(=O)NCc1cn(-c2ccc(I)cc2)nn1,inhibition,A549,> 90%
same,inhibition,HeLa [2],> 90%
same,inhibition,293T [3],Active
same,inhibition,HeLa [4],inactive
same,inhibition,293T [5],inactive
same,IC50,[6],5 µM
same,inhibition,HeLa [7],Dose-dependent effect
same,IC50,[8],5 µM
same,inhibition,293T [9],Dose-dependent effect
same,Activity,293T [1],4%
CC(C)C(=O)NCc1cc(-c2ccc(Br)cc2)no1,Activity,293T [1],116%
CCN(CC)CC(=O)NCc1cc(-c2ccc(OC)c(OC)c2)no1,Activity,293T [1],160%
CCN(CC)CC(=O)NCc1cc(-c2ccc(Cl)cc2)no1,Activity,293T [1],17%
CCN(CC)CC(=O)NCc1cn(-c2ccc(OC)cc2[N+](=O)[O-])nn1,Activity,293T [1],92%
CCN(CC)CC(=O)NCc1cc(-c2ccc(C(F)(F)F)cc2)no1,Activity,293T [1],24%
CCN(CC)CC(=O)NCc1cn(Cc2ccccc2)nn1,Activity,293T [1],35%
COc1ccc(-c2cc(CNC(=O)[C@H](CC(=O)OCc3ccccc3)NC(=O)OC(C)(C)C)on2)cc1,Activity,293T [1],118%
CCN(CC)CC(=O)NCc1cc(-c2c(F)c(F)c(F)c(F)c2F)no1,Activity,293T [1],52%
COc1ccc(-c2cc(CNC(=O)[C@@H](N)Cc3ccccc3)on2)cc1,Activity,293T [1],106%
CCN(CC)CC(=O)NCc1cn(-c2ccc(Cl)cc2)nn1,Activity,293T [1],105%
CCN(CC)CC(=O)NCc1cn(-c2ccccc2)nn1,Activity,293T [1],46%
COc1ccc(-c2cc(CNC(=O)[C@H](CS)NC(C)=O)on2)cc1,Activity,HEK-293T [14],Non-toxic
same,Activity,HEK-293T [15],Non-toxic
same,Activity,293T [1],421%
CCN(CC)CC(=O)NCc1cc(-c2ccc(O)cc2)no1,Activity,293T [1],132%
CCN(CC)CC(=O)NCc1cc(-c2ccco2)no1,Activity,293T [1],77%
